Experimental data reported in paper PMC5598375 (Toxicology Reports, 2014).
“Also recorded” adds a separate entry of the source.

Columns and labels:
[1] = test system: 48 h-larvae mwh +/+ flr^3; test: Wing spot test; type: in vivo, Drosophila melanogaster; conditions: for Total spots, statistical diagnosis / Small single spots (1-2 cells), statistical diagnosis: m = 2; for Total spots, statistical diagnosis / Large single spots (>cells), statistical diagnosis / Small single spots (1-2 cells), statistical diagnosis: vs negative control; for Large single spots (>cells), statistical diagnosis: m = 5
Procedure, shortened: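 Crosses: mwh/mwh females × flr3/TM3,Bds males mated 2 h, eggs laid over 2 h. 48 h larvae were collected on 20% sucrose, washed in 24 ± 1 °C water, held 24 h in the dark on filter paper with PP-IX (0–69 mM in 5% sucrose), then fed CrO3 (0.025–2.5 mM) in instant medium, in triplicate. Non-Ser wings were scored at 40× for small (1–2 cells), large and twin spots. Frei–Würgler one-sided test, α=β=0.05, m multiplication factor.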

[2] = test system: 48 h-larvae mwh+/+flr^3; test: Wing spot test; type: in vivo, Drosophila melanogaster; conditions: CrO3 0.025–2.5 mM
[3] = test system: 48 h-old mwh+/+flr^3 larvae; test: Toxicity test; type: in vivo, Drosophila melanogaster; conditions: for % of non-viable larvae / No. of viable larvae ± SEM: 500 larvae
[4] = test system: 48 h-old mwh +/+ flr^3 larvae; test: Wing spot test, PP-IX pretreatment then 20 Gy gamma rays; type: in vivo, Drosophila melanogaster; conditions: for Large single spots (>cells) per wing / Large single spots (>cells), number of spots / Small single spots (1-2 cells) per wing / Small single spots (1-2 cells), number of spots / Total spots per wing / Total spots, number of spots / Twin spots per wing / Twin spots, number of spots: 80 wings; for Small single spots (1-2 cells), statistical diagnosis / Total spots, statistical diagnosis: m = 2
Procedure, shortened: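 48 h-old mwh/flr3 larvae were pretreated 24 h in the dark on filter paper with PP-IX (0, 0.69, 6.9, 69 mM in 5% sucrose). Each group was then split: one half received 20 Gy from a Co-60 source (dose rate up to 1259.44 Gy/h), the other stayed unirradiated. Larvae were reared on hydrated instant medium to eclosion. Wing spots were scored by SMART and analysed by Frei–Würgler statistics, m multiplication factor.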

[5] = test system: rats of the CF1 strain; conditions: cited from earlier work
[6] = test system: Drosophila strain; conditions: chronic treatment, cited from earlier work
[7] = test system: somatic cells of Drosophila; conditions: PP-IX 69 mM, 24 h after administration, with 0.5 mM N-nitroso-N-ethylurea (ENU); cited from earlier work
[8] = PP-IX 0.69 mM 24 h pretreatment alone, 120 wings
[9] = PP-IX 6.9 mM 24 h pretreatment alone, 120 wings
[10] = PP-IX 69 mM 24 h pretreatment alone, 160 wings
[11] = PP-IX 0.69 mM 24 h pretreatment + 20 Gy gamma rays
[12] = PP-IX 0.69 mM + 20 Gy gamma rays
[13] = PP-IX 6.9 mM 24 h pretreatment + 20 Gy gamma rays
[14] = PP-IX 6.9 mM + 20 Gy gamma rays
[15] = PP-IX 69 mM 24 h pretreatment + 20 Gy gamma rays
[16] = PP-IX 69 mM + 20 Gy gamma rays, m = 5

Large single spots (>cells) per wing [1, 8]: 0.05 spots per wing
Large single spots (>cells), number of spots [1, 8]: 6
Small single spots (1-2 cells) per wing [1, 8]: 0.33 spots per wing
Small single spots (1-2 cells), number of spots [1, 8]: 40
Total spots per wing [1, 8]: 0.41 spots per wing
Total spots, number of spots [1, 8]: 49
Twin spots per wing [1, 8]: 0.03 spots per wing
Twin spots, number of spots [1, 8]: 3
Total spots, statistical diagnosis ([1]; PP-IX 0.69 mM alone): −
Large single spots (>cells), statistical diagnosis ([1]; PP-IX 0.69 mM alone): −
Large single spots (>cells) per wing [1, 9]: 0.05 spots per wing
Large single spots (>cells), number of spots [1, 9]: 6
Small single spots (1-2 cells) per wing [1, 9]: 0.23 spots per wing
Small single spots (1-2 cells), number of spots [1, 9]: 28
Total spots per wing [1, 9]: 0.28 spots per wing
Total spots, number of spots [1, 9]: 34
Twin spots per wing [1, 9]: 0 spots per wing
Twin spots, number of spots [1, 9]: (0)
Small single spots (1-2 cells), statistical diagnosis ([1]; PP-IX 6.9 mM alone): −
Total spots, statistical diagnosis ([1]; PP-IX 6.9 mM alone): −
Large single spots (>cells), statistical diagnosis ([1]; PP-IX 6.9 mM alone): −
Large single spots (>cells) per wing [1, 10]: 0.14 spots per wing
Large single spots (>cells), number of spots [1, 10]: 23
Small single spots (1-2 cells) per wing [1, 10]: 0.51 spots per wing
Small single spots (1-2 cells), number of spots [1, 10]: 81
Total spots per wing [1, 10]: 0.66 spots per wing
Total spots, number of spots [1, 10]: 106
Twin spots per wing [1, 10]: 0.01 spots per wing
Twin spots, number of spots [1, 10]: 2
Effect of PP-IX alone on basal mutation frequency ([1]; PP-IX 69 mM alone): doubled the basal mutation frequency
Small single spots (1-2 cells), statistical diagnosis ([1]; PP-IX 69 mM alone): +
Total spots, statistical diagnosis ([1]; PP-IX 69 mM alone): +
Large single spots (>cells), statistical diagnosis ([1]; PP-IX 69 mM alone): −
Structure (SMILES): C=CC1=C(C)c2cc3[nH]c(cc4nc(cc5[nH]c(cc1n2)c(C)c5CCC(=O)O)C(CCC(=O)O)=C4C)c(C)c3C=C [PP-IX, Protoporphyrin-IX]
Mutagenicity of PP-IX alone ([1]; PP-IX 69 mM, damage comparable with 0.25 mM of CrO3): mutagenic
Induction of genetic damage by PP-IX alone ([1]; PP-IX 0.69 and 6.9 mM): did not induce genetic damage
Effect on genetic damage induced by CrO3 ([2]; PP-IX 0.69 mM): significant decrease of damage in four of the five concentrations of CrO3 tested; also recorded: significantly reduced the genetic damage induced by all CrO3 concentrations tested
Effect on genetic damage induced by CrO3 ([2]; PP-IX 6.9 mM): significantly decreased the frequency of damage induced by 2 and 2.5 mM of the mutagen
Effect on genetic damage induced by CrO3 ([2]; PP-IX 69 mM): only reduced the damage induced by 2.5 mM
% of non-viable larvae ([3]; PP-IX 0.69 mM): 21%
No. of viable larvae ± SEM ([3]; PP-IX 0.69 mM): 394 ± 1.7
% of non-viable larvae ([3]; PP-IX 6.9 mM): 11%
No. of viable larvae ± SEM ([3]; PP-IX 6.9 mM): 447 ± 0.6
Reduction of toxicity compared to control ([3]; PP-IX 6.9 mM, not significantly): 5%
% of non-viable larvae ([3]; PP-IX 69 mM): 26%
No. of viable larvae ± SEM ([3]; PP-IX 69 mM): 368 ± 0.5
Toxicity compared to the control ([3]; PP-IX 0.69, 6.9, 69 mM (three concentrations tested)): nontoxic; also recorded: not toxic
Large single spots (>cells) per wing [4, 11]: 1.16 spots per wing
Large single spots (>cells), number of spots [4, 11]: 93
Small single spots (1-2 cells) per wing [4, 11]: 0.82 spots per wing
Small single spots (1-2 cells), number of spots [4, 11]: 66
Total spots per wing [4, 11]: 2.07 spots per wing
Total spots, number of spots [4, 11]: 166
Twin spots per wing [4, 11]: 0.08 spots per wing
Twin spots, number of spots [4, 11]: 7
Small single spots (1-2 cells), statistical diagnosis [4, 12]: −
Total spots, statistical diagnosis [4, 12]: −
Twin spots, statistical diagnosis ([4]; PP-IX 0.69 mM + 20 Gy gamma rays, m = 5): −
Large single spots (>cells) per wing [4, 13]: 1.84 spots per wing
Large single spots (>cells), number of spots [4, 13]: 147
Small single spots (1-2 cells) per wing [4, 13]: 0.69 spots per wing
Small single spots (1-2 cells), number of spots [4, 13]: 55
Total spots per wing [4, 13]: 2.67 spots per wing
Total spots, number of spots [4, 13]: 214
Twin spots per wing [4, 13]: 0.15 spots per wing
Twin spots, number of spots [4, 13]: 12
Small single spots (1-2 cells), statistical diagnosis [4, 14]: −
Total spots, statistical diagnosis [4, 14]: −
Twin spots, statistical diagnosis ([4]; PP-IX 6.9 mM + 20 Gy gamma rays, m = 5): −
Large single spots (>cells) per wing [4, 15]: 1.52 spots per wing
Large single spots (>cells), number of spots [4, 15]: 122
Small single spots (1-2 cells) per wing [4, 15]: 1.16 spots per wing
Small single spots (1-2 cells), number of spots [4, 15]: 93
Total spots per wing [4, 15]: 2.76 spots per wing
Total spots, number of spots [4, 15]: 221
Twin spots per wing [4, 15]: 0.07 spots per wing
Twin spots, number of spots [4, 15]: 6
Small single spots (1-2 cells), statistical diagnosis ([4]; PP-IX 69 mM + 20 Gy gamma rays): −
Total spots, statistical diagnosis ([4]; PP-IX 69 mM + 20 Gy gamma rays): −
Large single spots (>cells), statistical diagnosis [4, 16]: −
Twin spots, statistical diagnosis [4, 16]: −
Effect on damage induced by gamma rays ([4]; PP-IX all tested concentrations, 20 Gy): no effect; also recorded: Absence of an inhibitor effect
Increase of catalase (CAT) activity ([5]; after 2 h of administration): 30%
Lipid peroxidation [5]: induced lipid peroxidation
Superoxide dismutase (SOD) enzyme [5]: increased 24 h after administration
Half life, Sod deficient strain ([6]; Sod deficient strain): half life was reduced
Lifespan, wild strain ([6]; wild Drosophila strain): prolong the lifespan
Mutagenicity in combination with ENU [7]: mutagenic
